Publication PMC6153321 (Pharmacology Research & Perspectives, 2018)
Each block holds one compound with its values, some of them ahead of it. Bridge positions count the residues as written; N and C are the ends. Square brackets hold non-standard residues; d marks the D form. Ends that are not written are not given here. Peptide text beside a SMILES is read from it. I, II: the chains in the order shown. S5 = C=CCCC[C@](C)(N)C(=O)O

What was measured:
[1] = target: RXFP2 (Homo sapiens, UniProt Q8WXD0); assay: CAMYEL BRET real-time cAMP activation, HEK-RXFP2 cells; assay type: cell-based
How it was run: (§1)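 HEK cells stably expressing RXFP1 (HEK293T background) or RXFP2 were transiently transfected with CAMYEL, then reseeded next day in phenol-red-free complete medium with 25 mmol L⁻¹ HEPES. At 37°C, cells got coelenterazine h (5 μmol L⁻¹ final) for a 5-min baseline, then vehicle, forskolin or agonist for 45 min. Read-out was vehicle-subtracted citrine/Rluc BRET ratio, sign-inverted. Agonist curves at 5 and 45 min as % of 10 μmol L⁻¹ forskolin maximum; n=3.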

[2] = target: T1, RXFP3 (Homo sapiens, UniProt Q9NSD7); assay: CAMYEL BRET inhibition of forskolin-stimulated cAMP, CHO-RXFP3 cells; assay type: cell-based; details: agonist 100 nmol L^−1‐10 μmol L^−1, at about 20‐25 minutes
T1 sequence (Q9NSD7 1-469): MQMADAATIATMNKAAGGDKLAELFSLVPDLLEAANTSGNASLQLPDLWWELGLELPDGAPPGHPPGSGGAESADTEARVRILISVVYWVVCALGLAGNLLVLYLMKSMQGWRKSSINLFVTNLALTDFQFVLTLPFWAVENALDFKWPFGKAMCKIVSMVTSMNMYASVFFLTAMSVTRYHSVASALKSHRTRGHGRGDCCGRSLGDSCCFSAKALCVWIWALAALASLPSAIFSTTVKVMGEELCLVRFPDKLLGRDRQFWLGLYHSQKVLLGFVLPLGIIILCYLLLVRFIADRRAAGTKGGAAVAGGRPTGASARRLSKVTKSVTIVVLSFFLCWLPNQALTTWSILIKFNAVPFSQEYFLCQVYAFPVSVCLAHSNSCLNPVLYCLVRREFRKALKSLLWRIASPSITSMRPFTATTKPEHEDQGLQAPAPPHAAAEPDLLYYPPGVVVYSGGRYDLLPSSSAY

[3] = system: adenylate cyclase; details: cited from earlier work
[4] = system: adenylate cyclase; assay: CAMYEL BRET forskolin-induced cAMP, HEK-RXFP2 cells; assay type: cell-based, human; details: 45 minutes
How it was run: as §1

[5] = system: adenylate cyclase; assay: CAMYEL BRET forskolin-induced cAMP, HEK293A ΔGαs cells; assay type: cell-based, human
[6] = system: adenylate cyclase; assay: CAMYEL BRET forskolin-induced cAMP, HEK-RXFP1 cells; assay type: cell-based, human; details: 45 minutes, three independent experiments
How it was run: as §1

[7] = system: adenylate cyclase; assay: CAMYEL BRET forskolin-induced cAMP, HEK293A parental cells; assay type: cell-based, human; details: 45 minutes, three independent experiments
[8] = system: adenylate cyclase; assay: CAMYEL BRET forskolin-induced cAMP, THP-1 CAMYEL cells; assay type: cell-based, human; details: high-CAMYEL THP‐1 cells, three independent experiments
[9] = system: β‐adrenoceptors; assay: CAMYEL BRET isoprenaline-induced cAMP, HEK293A parental cells; assay type: cell-based, human; details: 10 μmol L^−1
How it was run: (§2)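 HEK293A parental or Gαs-knockout cells were co-transfected with CAMYEL and RXFP1, then reseeded overnight in phenol-red-free HEPES medium. Isoprenaline (10 μmol L⁻¹) served as a control for endogenous Gαs-coupled β-adrenoceptor signalling. Read-out: vehicle-subtracted, sign-inverted 535/475 nm BRET ratio; three independent experiments.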

[10] = system: β‐adrenoceptors; assay: CAMYEL BRET isoprenaline-induced cAMP, HEK293A ΔGαs cells; assay type: cell-based, human; details: 10 μmol L^−1
How it was run: as §2

[11] = system: GH3B6 cells; details: cited from earlier work
[12] = target: T1, RXFP3; assay: CAMYEL BRET inhibition of forskolin-stimulated cAMP, HEK-RXFP3 cells; assay type: cell-based; details: 45 minutes, mean ± SEM, three independent experiments

RXFP2, sequence (Q8WXD0 whole entry): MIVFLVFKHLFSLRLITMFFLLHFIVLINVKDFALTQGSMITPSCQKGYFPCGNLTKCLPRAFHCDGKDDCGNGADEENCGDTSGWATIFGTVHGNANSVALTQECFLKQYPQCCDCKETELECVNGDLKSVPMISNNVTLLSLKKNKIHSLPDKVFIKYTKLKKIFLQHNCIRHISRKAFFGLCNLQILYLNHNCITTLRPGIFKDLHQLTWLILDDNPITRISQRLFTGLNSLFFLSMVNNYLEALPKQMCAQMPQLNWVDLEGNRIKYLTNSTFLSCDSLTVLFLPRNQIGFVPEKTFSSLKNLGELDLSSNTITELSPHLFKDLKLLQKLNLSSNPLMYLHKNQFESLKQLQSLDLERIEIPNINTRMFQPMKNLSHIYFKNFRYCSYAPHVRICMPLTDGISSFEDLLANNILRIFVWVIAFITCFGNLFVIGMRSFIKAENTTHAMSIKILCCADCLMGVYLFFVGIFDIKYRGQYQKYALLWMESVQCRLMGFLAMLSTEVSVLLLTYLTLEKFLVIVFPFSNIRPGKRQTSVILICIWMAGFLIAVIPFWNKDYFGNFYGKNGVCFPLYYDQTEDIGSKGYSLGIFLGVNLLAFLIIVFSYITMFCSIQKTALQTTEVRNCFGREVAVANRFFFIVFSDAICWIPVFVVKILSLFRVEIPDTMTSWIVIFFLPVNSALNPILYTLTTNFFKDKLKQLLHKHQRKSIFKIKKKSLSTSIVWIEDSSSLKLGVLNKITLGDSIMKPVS

Compound: CC(C)NCC(O)c1ccc(O)c(O)c1 (centres unmarked) [Isoprenaline]
- cAMP response to isoprenaline [9]: robust in the parental cells
- cAMP response to isoprenaline [10]: abolished in the ΔGαs cells

Compound: vasoactive intestinal peptide: treatment of GH3B6 cells in cited work (ref 49) (HSDAVFTDNYTRLRKQMAVKKYLNSILN; ends and bridges not checked; UniProt P01282 125-152, looked up)
- cAMP activity reported by AC8‐localized sensor [11]: not detected by an AC8‐localized sensor

Compound: CC[C@H](C)[C@@H]1NC(=O)[C@H](Cc2ccccc2)NC(=O)[C@H](CCC(=O)O)NC(=O)[C@H](CCCNC(=N)N)NC(=O)CNC(=O)[C@@H](NC(=O)[C@H](CC(C)C)NC(=O)[C@H](CCCNC(=N)N)NC(=O)[C@@H](NC(=O)CNC(=O)[C@H](Cc2ccc(O)cc2)NC(=O)[C@@H]2CCCN2C(=O)[C@H](C)NC(=O)[C@H](C)NC(=O)[C@@H](N)CCCNC(=N)N)C(C)C)CSSC[C@H](N)C(=O)N[C@@H](CCCCN)C(=O)N[C@@H](Cc2c[nH]c3ccccc23)C(=O)NCC(=O)N[C@@H](C)C(=O)N[C@@H](CO)C(=O)N[C@@H](CCCCN)C(=O)N[C@@H](CO)C(=O)N[C@@H](CCC(=O)O)C(=O)N[C@@H]([C@@H](C)CC)C(=O)N[C@@H](CO)C(=O)N[C@@H](CO)C(=O)N[C@@H](CC(C)C)C(=O)N[C@H](C(=O)O)CSSC[C@@H](C(=O)NCC(=O)NCC(=O)N[C@@H](CO)C(=O)N[C@@H](CCCNC(=N)N)C(=O)N[C@@H](Cc2c[nH]c3ccccc23)C(=O)O)NC(=O)[C@H]([C@@H](C)O)NC(=O)[C@H](Cc2ccccc2)NC(=O)[C@H]([C@@H](C)CC)NC(=O)[C@H](C(C)C)NC(=O)[C@H](C)NC(=O)[C@H](CCCNC(=N)N)NC1=O [Analogue 2]
- inhibition of forskolin-stimulated cAMP at higher concentrations [2]: Complete or near‐complete inhibition
- pEC50 [12]: Ambiguous

Compound: thyrotropin‐releasing hormone
- cAMP activity reported by AC8‐localized sensor [11]: increases in cAMP activity
- cAMP activity reported by cytosolic or plasma membrane FRET biosensors [11]: not the cytosolic or membrane forms

Now from value to compound, other results behind:

- potency increase between 5 and 45 minutes ([1]; P < 0.01): ~10 fold
- temporal pattern of cAMP activity ([1]; sub‐maximal concentrations): slow, sustained increases
Compound: I: PTPEMREKLCGHHFVRALVRVCGGPRWSTEA / II: AAATNPARYCCLSGCTQQDLLTLCPY (disulfide I:10-II:11, I:22-II:24, II:10-II:15) [INSL3]

- inhibition of forskolin-stimulated cAMP at higher concentrations [2]: Complete or near‐complete inhibition
Compound: CC[C@H](C)[C@@H]1NC(=O)[C@H](Cc2ccccc2)NC(=O)[C@@](C)(NC(=O)[C@H](CCCNC(=N)N)NC(=O)CNC(=O)[C@@H](N)CO)CCCC=CCCC[C@@](C)(C(=O)N[C@H](C(=O)N[C@H](C(=O)N[C@@H](Cc2ccccc2)C(=O)N[C@H](C(=O)N[C@@H](CO)C(=O)NCC(=O)NCC(=O)N[C@@H](CO)C(=O)N[C@@H](CCCNC(=N)N)C(=O)N[C@@H](Cc2c[nH]c3ccccc23)C(N)=O)[C@@H](C)O)[C@@H](C)CC)C(C)C)NC(=O)[C@H](CCCNC(=N)N)NC1=O [Peptide 5] (H-SGR[S5]FIR[S5]VIFTSGGSRW-NH2; staple 4-8; N-terminus and C-terminus assumed)

- potency (pEC50) of forskolin ([4]; HEK‐RXFP2, three independent experiments): 5.92 ± 0.08
- potency of forskolin (pEC50) ([5]; 45 minutes, HEK293A ΔGαs with re‐expression of Gαs, three independent experiments): 7.1 ± 1.29
- potency (pEC50) of forskolin [6]: 6.77 ± 0.07
- potency of forskolin (pEC50) ([8]; 5 minutes): 5.29 ± 0.03
- potency of forskolin (pEC50) ([8]; 45 minutes): 4.93 ± 0.05
Compound: C=C[C@@]1(C)CC(=O)[C@]2(O)[C@@]3(C)[C@@H](O)CCC(C)(C)[C@@H]3[C@H](O)[C@H](OC(C)=O)[C@@]2(C)O1 [forskolin]
- affinity for adenylate cyclase in the absence of Gαs [3]: lower affinity for adenylate cyclase in the absence of Gαs
- forskolin potency in HEK‐RXFP2 relative to HEK‐RXFP1 cells ([4]; P < 0.01): nearly ten times lower than that seen in the HEK‐RXFP1 cells
- forskolin-induced cAMP activity ([5]; HEK293A ΔGαs, without Gαs re-expression): very weak cAMP activity
- forskolin concentration required to detect a cAMP increase ([5]; HEK293A ΔGαs, increase only transient): > 10 µmol/L
- potency of forskolin (pEC50) [7]: 5.91 ± 0.04
